In ChEMBL document CHEMBL1124974, “Orally potent human renin inhibitors derived from angiotensinogen transition state: design, synthesis, and mode of interaction” (J Med Chem, 1990):

How the values were obtained:
[1] = molecular target: T1, Renin (Homo sapiens, UniProt P00797); assay: Tested for inhibition of human plasma renin; assay type: cell-free
T1 sequence (P00797 whole entry): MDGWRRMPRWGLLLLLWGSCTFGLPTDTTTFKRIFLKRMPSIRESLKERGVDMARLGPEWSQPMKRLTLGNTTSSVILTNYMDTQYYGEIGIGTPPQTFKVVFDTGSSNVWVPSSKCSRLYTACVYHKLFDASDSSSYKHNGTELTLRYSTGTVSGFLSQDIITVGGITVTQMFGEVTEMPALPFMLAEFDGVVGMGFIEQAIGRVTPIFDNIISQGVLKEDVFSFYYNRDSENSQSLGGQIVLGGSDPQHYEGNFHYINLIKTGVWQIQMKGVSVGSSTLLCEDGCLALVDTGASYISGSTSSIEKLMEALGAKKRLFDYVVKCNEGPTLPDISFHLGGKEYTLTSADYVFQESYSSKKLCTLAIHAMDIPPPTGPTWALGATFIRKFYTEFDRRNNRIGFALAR
Procedure, shortened: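 Human plasma containing EDTA-2Na (14 mM) and neomycin sulfate (0.3%) mixed with 0.5 M phosphate buffer pH 7.0, Phe-Ala-Pro (20 mM aqueous stock) and inhibitor in DMSO; 60 min at 37 °C; angiotensin I generated quantified by radioimmunoassay.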

[2] = molecular target: T1, Renin; assay: Tested for inhibition of renin from human
[3] = molecular target: T2, Angiotensin-converting enzyme (Oryctolagus cuniculus, UniProt P12822); assay: Tested for inhibition of Angiotensin I converting enzyme from rabbit.
T2 sequence (P12822 whole entry): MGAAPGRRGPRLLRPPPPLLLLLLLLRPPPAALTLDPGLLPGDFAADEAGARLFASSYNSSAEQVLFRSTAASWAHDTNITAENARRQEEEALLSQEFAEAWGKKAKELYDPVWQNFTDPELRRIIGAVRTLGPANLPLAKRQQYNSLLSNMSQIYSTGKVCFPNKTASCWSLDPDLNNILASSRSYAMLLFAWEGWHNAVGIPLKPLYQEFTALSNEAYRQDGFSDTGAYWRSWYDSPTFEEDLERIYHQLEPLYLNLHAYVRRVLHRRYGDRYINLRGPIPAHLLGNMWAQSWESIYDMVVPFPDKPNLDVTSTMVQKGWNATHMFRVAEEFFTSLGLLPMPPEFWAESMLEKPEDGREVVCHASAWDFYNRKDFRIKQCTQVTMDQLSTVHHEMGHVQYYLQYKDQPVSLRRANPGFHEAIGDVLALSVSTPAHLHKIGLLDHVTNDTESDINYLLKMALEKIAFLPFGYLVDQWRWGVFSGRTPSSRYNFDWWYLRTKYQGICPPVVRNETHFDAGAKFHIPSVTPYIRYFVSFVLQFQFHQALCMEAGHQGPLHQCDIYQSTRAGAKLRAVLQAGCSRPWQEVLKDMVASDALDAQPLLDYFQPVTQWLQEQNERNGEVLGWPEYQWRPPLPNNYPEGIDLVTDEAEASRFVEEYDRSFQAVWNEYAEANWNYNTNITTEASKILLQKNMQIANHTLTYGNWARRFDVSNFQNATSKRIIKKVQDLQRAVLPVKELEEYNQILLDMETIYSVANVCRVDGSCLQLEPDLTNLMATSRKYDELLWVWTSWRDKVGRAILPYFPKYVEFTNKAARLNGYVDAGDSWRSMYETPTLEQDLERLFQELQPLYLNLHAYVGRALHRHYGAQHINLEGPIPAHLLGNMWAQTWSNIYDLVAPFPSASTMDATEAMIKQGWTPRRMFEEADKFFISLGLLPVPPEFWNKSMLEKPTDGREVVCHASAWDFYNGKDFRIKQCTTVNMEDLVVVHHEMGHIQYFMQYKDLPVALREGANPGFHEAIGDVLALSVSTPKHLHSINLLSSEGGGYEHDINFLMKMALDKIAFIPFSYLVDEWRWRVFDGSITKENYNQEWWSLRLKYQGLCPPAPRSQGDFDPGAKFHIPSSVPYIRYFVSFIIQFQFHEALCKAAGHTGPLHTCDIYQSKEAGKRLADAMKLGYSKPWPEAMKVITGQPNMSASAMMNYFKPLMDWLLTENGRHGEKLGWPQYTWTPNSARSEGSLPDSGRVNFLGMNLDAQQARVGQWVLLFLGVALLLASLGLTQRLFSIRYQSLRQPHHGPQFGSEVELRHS
Procedure, shortened: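 Inhibition measured at 37 °C with Hip-His-Leu substrate, pH 8.3.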

[4] = molecular target: T3, Cathepsin D (Bos taurus, UniProt P80209); assay: Tested for inhibition of Cathepsin D from bovine
T3 sequence (P80209 whole entry): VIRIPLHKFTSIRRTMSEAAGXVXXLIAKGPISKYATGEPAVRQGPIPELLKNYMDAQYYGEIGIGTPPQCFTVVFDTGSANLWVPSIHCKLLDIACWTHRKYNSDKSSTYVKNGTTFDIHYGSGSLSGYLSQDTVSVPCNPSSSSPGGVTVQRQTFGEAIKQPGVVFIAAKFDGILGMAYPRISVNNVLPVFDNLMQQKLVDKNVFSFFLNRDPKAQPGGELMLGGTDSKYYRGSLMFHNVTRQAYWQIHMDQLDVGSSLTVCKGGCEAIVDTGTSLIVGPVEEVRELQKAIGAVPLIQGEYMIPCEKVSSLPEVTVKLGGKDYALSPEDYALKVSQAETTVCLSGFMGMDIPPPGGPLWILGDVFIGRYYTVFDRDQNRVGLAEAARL
Procedure, shortened: (§1)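 Run at 37 °C with hemoglobin substrate at pH 3.2 for cathepsin D, casein substrate at pH 2.0 for pepsin.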

[5] = molecular target: Pepsin A (Sus scrofa, UniProt P00791); assay: Tested for inhibition of pepsin from porcine; procedure, shortened: as §1
Sequence of Pepsin A (P00791 whole entry): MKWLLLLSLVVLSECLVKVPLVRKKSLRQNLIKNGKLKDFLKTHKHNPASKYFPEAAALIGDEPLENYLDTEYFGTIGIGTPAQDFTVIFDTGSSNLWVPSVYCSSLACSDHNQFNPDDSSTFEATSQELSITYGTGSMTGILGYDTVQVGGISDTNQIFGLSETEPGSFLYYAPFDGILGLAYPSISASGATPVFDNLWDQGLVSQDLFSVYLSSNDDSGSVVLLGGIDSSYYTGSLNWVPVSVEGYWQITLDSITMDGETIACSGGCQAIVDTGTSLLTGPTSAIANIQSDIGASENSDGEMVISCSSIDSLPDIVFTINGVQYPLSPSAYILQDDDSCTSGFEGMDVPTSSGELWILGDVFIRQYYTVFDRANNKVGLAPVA

| SMILES | IC50 [1] [nM] | IC50 [2] [nM] | IC50 [3] [nM] | IC50 [4] [nM] | IC50 [5] [nM] |
| --- | --- | --- | --- | --- | --- |
| CC(C)OC(=O)[C@@H](O)[C@@H](CC1CCCCC1)NC(=O)[C@H](Cc1c[nH]cn1)NC(=O)[C@@H](CC(=O)N1CCOCC1)Cc1cccc2ccccc12 | 4200 | 2700 |  |  |  |
| CC(C)OC(=O)[C@H](O)[C@@H](CC1CCCCC1)NC(=O)[C@H](Cc1c[nH]cn1)NC(=O)[C@@H](CC(=O)N1CCOCC1)Cc1cccc2ccccc12 | 2100 | 3500 |  |  |  |
| CC(C)OC(=O)C(O)[C@@H](Cc1ccccc1)NC(=O)[C@H](Cc1cnc[nH]1)NC(=O)[C@@H](CC(=O)N1CCOCC1)Cc1cccc2ccccc12 (some centres not stated) | 270 | 110 |  |  |  |
| CC(C)OC(=O)[C@H](O)[C@H](CC1CCCCC1)NC(=O)[C@H](Cc1c[nH]cn1)NC(=O)[C@H](CC(=O)N1CCOCC1)Cc1cccc2ccccc12 | 1500 | 4200 |  |  |  |
| CC(C)OC(=O)[C@H](O)[C@H](CC1CCCCC1)NC(=O)[C@@H](Cc1c[nH]cn1)NC(=O)[C@@H](CC(=O)N1CCOCC1)Cc1cccc2ccccc12 | 2300 | 2500 |  |  |  |
| CC(C)OC(=O)[C@H](O)[C@H](CC1CCCCC1)NC(=O)[C@H](Cc1c[nH]cn1)NC(=O)[C@@H](CC(=O)N1CCOCC1)Cc1cccc2ccccc12 | 4.7 | 2.4 | > 100000 | 80000 | > 100000 |
| CC(C)CC(=O)N[C@H](C(=O)N[C@H](C(=O)N[C@@H](CC(C)C)[C@@H](O)CC(=O)N[C@@H](C)C(=O)N[C@@H](CC(C)C)[C@@H](O)CC(=O)O)C(C)C)C(C)C [PEPSTATIN] |  |  | > 100000 |  | 18 |
